Laboratory results: ChEMBL document CHEMBL3621130, “Identification and characterization of β-sitosterol target proteins” (Bioorg Med Chem Lett, 2015)
Active and inactive are the calls of the source. The rule behind the calls is not given here.

What was measured:
Format in all cases: cell-based
[1] = target: T1, Peroxisomal multifunctional enzyme type 2 (Mus musculus) (UniProt P51660); experiment: Binding affinity to 17beta-HSD4 in mouse RAW264.7 cells at 200 nM by Western blot analysis
T1 sequence (whole entry): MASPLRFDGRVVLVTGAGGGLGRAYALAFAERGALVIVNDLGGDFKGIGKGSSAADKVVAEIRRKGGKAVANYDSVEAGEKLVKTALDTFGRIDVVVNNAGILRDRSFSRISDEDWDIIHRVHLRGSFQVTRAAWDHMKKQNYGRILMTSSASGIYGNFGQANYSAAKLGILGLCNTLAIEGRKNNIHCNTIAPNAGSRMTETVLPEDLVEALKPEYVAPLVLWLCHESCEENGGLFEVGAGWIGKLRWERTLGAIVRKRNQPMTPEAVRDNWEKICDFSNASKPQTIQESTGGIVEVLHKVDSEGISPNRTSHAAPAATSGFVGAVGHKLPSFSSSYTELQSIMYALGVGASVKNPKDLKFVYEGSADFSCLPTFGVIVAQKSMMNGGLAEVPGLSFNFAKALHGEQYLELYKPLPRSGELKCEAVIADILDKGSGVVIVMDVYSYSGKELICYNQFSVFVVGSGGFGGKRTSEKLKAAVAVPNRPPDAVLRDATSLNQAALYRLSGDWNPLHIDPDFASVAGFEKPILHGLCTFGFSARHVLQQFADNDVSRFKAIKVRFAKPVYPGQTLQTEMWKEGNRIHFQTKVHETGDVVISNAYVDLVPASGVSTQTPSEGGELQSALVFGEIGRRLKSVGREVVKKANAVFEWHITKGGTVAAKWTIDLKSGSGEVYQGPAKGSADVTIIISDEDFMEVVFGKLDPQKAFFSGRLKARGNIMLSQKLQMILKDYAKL
Summary of the method: (§1)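 Streptavidin affinity pull-down was run side by side in lysates from LPS-treated and untreated mouse Raw264.7 macrophages. Biotin, biotinylated β-sitosterol or biotinylated cholesterol was used at 200 nM for 17β-HSD4 and 600 nM for E-Syt1. Probe incubation with lysate was 2 h, followed by overnight streptavidin agarose capture.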

[2] = target: T2, 3-oxo-5-alpha-steroid 4-dehydrogenase 1 (Homo sapiens) (UniProt P18405); experiment: Binding affinity to S5A1 in human DU145 cells at 200 to 600 nM by affinity chromatography analysis; details: DU-145
T2 sequence (whole entry): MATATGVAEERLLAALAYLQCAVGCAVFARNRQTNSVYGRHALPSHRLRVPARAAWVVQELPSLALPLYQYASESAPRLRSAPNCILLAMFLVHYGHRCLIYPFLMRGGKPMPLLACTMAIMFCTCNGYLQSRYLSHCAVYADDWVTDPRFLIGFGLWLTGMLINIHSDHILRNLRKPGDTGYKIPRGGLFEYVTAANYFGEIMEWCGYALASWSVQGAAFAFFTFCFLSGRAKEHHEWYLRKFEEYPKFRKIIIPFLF

[3] = target: T3, Peroxisomal multifunctional enzyme type 2 (Homo sapiens) (UniProt P51659); experiment: Binding affinity to 17beta-HSD4 in human DU145 cells at 200 nM by affinity chromatography analysis; details: DU-145
T3 sequence (whole entry): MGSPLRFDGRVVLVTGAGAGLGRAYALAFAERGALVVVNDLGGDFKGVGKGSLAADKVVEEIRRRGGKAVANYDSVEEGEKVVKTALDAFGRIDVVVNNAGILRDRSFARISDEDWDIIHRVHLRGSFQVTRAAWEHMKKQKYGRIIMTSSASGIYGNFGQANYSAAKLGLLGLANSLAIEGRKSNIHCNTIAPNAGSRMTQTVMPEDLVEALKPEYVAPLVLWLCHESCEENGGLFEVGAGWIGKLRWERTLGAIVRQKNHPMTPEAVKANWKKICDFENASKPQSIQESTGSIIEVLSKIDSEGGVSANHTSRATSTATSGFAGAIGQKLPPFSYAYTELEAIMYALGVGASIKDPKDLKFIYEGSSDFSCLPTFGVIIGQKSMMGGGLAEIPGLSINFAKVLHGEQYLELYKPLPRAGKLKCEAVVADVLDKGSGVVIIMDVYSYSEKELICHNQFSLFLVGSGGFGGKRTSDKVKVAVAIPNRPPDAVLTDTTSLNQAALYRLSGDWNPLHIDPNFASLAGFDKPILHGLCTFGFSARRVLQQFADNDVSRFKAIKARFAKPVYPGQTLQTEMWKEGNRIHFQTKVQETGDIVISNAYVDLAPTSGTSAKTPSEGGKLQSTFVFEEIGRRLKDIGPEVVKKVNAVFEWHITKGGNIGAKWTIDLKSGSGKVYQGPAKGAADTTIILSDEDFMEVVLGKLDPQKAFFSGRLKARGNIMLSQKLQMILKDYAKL

[4] = target: T2, 3-oxo-5-alpha-steroid 4-dehydrogenase 1 (Homo sapiens); experiment: Binding affinity to S5A1 in human PC3 cells at 200 to 600 nM by affinity chromatography analysis; details: PC-3
[5] = target: T1, Peroxisomal multifunctional enzyme type 2 (Mus musculus); experiment: Binding affinity to 17beta-HSD4 in mouse LPS-treated RAW264.7 cells at 200 nM by Western blot analysis; summary of the method: as §1
[6] = target: T3, Peroxisomal multifunctional enzyme type 2 (Homo sapiens); experiment: Binding affinity to 17beta-HSD4 in human PC3 cells at 200 nM by affinity chromatography analysis; details: PC-3
[7] = target: T4, Extended synaptotagmin-1 (Homo sapiens) (UniProt Q9BSJ8); experiment: Binding affinity to E-Syt1 in human DU145 cells at 600 nM by affinity chromatography analysis; details: DU-145
T4 sequence (whole entry): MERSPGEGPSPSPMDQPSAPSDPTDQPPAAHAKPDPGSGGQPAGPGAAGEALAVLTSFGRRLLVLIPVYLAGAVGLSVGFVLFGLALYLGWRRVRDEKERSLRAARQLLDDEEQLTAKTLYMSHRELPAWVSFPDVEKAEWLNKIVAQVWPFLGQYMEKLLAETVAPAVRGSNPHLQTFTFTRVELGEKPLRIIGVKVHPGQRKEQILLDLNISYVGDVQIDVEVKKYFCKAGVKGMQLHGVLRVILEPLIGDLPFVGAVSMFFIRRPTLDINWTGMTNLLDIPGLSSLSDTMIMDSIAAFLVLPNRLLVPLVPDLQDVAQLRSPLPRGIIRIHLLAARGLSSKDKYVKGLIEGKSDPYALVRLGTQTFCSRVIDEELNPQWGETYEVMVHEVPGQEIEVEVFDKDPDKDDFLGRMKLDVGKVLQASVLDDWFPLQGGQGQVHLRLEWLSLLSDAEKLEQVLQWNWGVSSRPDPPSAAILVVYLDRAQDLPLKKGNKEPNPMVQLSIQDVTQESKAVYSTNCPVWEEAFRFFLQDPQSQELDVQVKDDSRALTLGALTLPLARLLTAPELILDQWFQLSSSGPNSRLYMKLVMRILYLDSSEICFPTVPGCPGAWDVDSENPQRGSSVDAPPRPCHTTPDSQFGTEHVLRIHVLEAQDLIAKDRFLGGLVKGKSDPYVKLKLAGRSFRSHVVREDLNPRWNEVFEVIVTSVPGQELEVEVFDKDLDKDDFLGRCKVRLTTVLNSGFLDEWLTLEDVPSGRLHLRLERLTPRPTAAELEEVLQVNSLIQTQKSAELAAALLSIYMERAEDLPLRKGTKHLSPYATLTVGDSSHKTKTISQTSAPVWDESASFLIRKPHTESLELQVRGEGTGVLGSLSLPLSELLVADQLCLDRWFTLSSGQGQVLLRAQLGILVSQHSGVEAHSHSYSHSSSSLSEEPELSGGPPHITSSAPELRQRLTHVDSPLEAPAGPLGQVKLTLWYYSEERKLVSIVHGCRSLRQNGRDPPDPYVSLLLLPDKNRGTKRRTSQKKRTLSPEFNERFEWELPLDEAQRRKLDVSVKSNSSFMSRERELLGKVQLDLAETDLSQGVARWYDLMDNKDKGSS

[8] = target: T4, Extended synaptotagmin-1 (Homo sapiens); experiment: Binding affinity to E-Syt1 in human PC3 cells at 600 nM by affinity chromatography analysis; details: PC-3
[9] = target: T5, Extended synaptotagmin-1 (Mus musculus) (UniProt Q3U7R1); experiment: Binding affinity to E-Syt1 in mouse LPS-treated RAW264.7 cells at 600 nM after 2 hrs by MALDI mass spectrometry analysis
T5 sequence (whole entry): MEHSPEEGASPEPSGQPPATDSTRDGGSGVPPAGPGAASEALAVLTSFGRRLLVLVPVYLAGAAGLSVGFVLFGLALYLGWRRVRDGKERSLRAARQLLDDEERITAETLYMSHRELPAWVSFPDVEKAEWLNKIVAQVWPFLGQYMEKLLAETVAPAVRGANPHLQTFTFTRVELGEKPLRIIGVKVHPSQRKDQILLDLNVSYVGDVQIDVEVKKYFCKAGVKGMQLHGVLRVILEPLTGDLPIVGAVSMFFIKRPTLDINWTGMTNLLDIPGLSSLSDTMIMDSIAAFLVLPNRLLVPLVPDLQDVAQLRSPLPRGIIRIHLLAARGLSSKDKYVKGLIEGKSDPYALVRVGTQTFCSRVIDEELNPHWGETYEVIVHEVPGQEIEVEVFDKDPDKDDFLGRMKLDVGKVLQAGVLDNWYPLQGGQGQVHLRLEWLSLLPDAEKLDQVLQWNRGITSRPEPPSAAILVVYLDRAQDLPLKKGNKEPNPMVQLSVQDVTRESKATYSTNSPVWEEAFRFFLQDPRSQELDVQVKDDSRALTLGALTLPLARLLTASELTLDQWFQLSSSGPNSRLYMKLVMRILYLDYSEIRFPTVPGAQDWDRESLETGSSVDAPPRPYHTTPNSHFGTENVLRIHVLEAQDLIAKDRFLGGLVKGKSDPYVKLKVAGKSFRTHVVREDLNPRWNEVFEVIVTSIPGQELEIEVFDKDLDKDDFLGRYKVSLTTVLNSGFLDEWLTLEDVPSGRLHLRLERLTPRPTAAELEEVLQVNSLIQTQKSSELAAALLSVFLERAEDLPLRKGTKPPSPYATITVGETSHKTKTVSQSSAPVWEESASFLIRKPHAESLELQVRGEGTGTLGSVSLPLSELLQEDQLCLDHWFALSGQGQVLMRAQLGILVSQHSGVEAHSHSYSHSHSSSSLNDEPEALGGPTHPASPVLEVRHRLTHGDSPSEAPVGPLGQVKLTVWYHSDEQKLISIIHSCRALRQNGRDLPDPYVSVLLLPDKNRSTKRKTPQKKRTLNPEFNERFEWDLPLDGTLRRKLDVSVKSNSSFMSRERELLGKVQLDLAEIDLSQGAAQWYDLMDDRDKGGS

[10] = target: T5, Extended synaptotagmin-1 (Mus musculus); experiment: Binding affinity to E-Syt1 in mouse RAW264.7 cells at 600 nM by Western blot analysis; summary of the method: as §1
[11] = target: T5, Extended synaptotagmin-1 (Mus musculus); experiment: Binding affinity to E-Syt1 in mouse LPS-treated RAW264.7 cells at 600 nM by Western blot analysis; summary of the method: as §1
[12] = target: T1, Peroxisomal multifunctional enzyme type 2 (Mus musculus); experiment: Binding affinity to 17beta-HSD4 in mouse LPS-treated RAW264.7 cells at 200 nM after 2 hrs by MALDI mass spectrometry analysis
[13] = target: T1, Peroxisomal multifunctional enzyme type 2 (Mus musculus); experiment: Binding affinity to 17beta-HSD4 in mouse RAW264.7 cells at 200 nM after 2 hrs by MALDI mass spectrometry analysis; summary of the method: as §1
[14] = target: T5, Extended synaptotagmin-1 (Mus musculus); experiment: Binding affinity to E-Syt1 in mouse RAW264.7 cells at 600 nM after 2 hrs by MALDI mass spectrometry analysis; summary of the method: as §1

Compound | Activity [1] | Activity [2] | Activity [3] | Activity [4] | Activity [5] | Activity [6] | Activity [7] | Activity [8] | Activity [9] | Activity [10] | Activity [11] | Activity [12] | Activity [13] | Activity [14]
CC(C)CCC[C@@H](C)[C@H]1CC[C@H]2[C@@H]3CC=C4C[C@@H](OCc5cn(CCOCCOCCOCCNC(=O)CCCC[C@@H]6SC[C@@H]7NC(=O)N[C@@H]76)nn5)CC[C@]4(C)[C@H]3CC[C@]12C | Active | inactive | Active | inactive | Active | Active | – | – | – | – | – | – | – | –
CC[C@H](CC[C@@H](C)[C@H]1CC[C@H]2[C@@H]3CC=C4C[C@@H](OCc5cn(CCOCCOCCOCCNC(=O)CCCC[C@@H]6SC[C@@H]7NC(=O)N[C@@H]76)nn5)CC[C@]4(C)[C@H]3CC[C@]12C)C(C)C | Active | inactive | Active | inactive | Active | Active | Active | Active | Active | Active | Active | Active | Active | Active
